NR2E3 ag-1 = NR2E3 agonists in two-hybrid cells, primary screen, cell-based, luminescence, CHO-S, Gal4-NCOR/VP16-NR2E3; luciferase; Photoreceptor-specific nuclear receptor (Homo sapiens), Q9Y5X4; actives 0.35% (n = 360,000); inhibition of corepressor binding, % at 3.98 µM; AID 602229, 2012;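 active means inhibition above the mean of all tested compounds plus 3 SD, cut at about 70% in these data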;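 further: 0% = DMSO with NR2E3 transfected cells and 100% = cells lacking NR2E3 construct; higher means lower luciferase signal from less NR2E3 corepressor binding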
Target sequence (Q9Y5X4 whole entry, looked up, the tested form may be a part): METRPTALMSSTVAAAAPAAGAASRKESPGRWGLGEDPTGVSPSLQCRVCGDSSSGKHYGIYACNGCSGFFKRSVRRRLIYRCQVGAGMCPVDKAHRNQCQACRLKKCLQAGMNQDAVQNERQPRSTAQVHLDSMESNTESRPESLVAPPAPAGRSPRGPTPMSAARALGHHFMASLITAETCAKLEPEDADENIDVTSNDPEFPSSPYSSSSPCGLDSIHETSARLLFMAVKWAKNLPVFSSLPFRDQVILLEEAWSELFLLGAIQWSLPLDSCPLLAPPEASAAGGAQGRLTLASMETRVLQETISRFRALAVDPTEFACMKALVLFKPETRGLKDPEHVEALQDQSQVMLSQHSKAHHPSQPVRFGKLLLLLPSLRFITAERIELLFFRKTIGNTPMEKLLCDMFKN
NR2E3 ag-2 = inhibitors of NR2E3-RetCOR corepressor binding, primary screen, NR2E3 agonist project, biochemical, TR-FRET, GST-NR2E3, biotin-RetCOR. Photoreceptor-specific nuclear receptor (Homo sapiens), Q9Y5X4. 1536-well. inhibition of corepressor binding, % at 4.78 µM. actives 0.12% (n = 320,000). AID 2300, 2010;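 active means percent inhibition above the cutoff of mean plus 3 SD of all tested compounds, set per screening campaign, cut at about 20% in these data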;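 further: 0% = DMSO wells and 100% = biotin wells as full block of FRET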
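Assay system: NR2E3–RetCOR corepressor complex. Quantity: 1.35 nM GST-NR2E3. Buffer or medium: pH 7.5 Tris-based buffer. Reagent: biotinylated RetCOR corepressor at 7 nM final. Schedule: 5 h at 4 °C. Detection: TR-FRET, emission read at 617 and 671 nm. Replicates: one well per compound, singlicate testing.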
GalR3 antag = GalR3 antagonists in HEK293 cells, primary screen, cell-based, fluorescence readout; HEK293 GalR3-CNG cAMP membrane potential fluorescence; galR3 body fused to GalR1 C-terminus; inhibition, % at 3 µM; actives 0.44% (n = 360,000); AID 651719, 2012;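 active means inhibition above the screen-wide average plus 3 SD, cut at about 13% in these data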;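 further: forskolin and galanin both at EC90 stimulate the cells; cAMP rise reported by CNG channel membrane potential dye signal; 0% = forskolin plus galanin with DMSO and 100% = forskolin alone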
Target sequence (O60755 1-299 limits assumed): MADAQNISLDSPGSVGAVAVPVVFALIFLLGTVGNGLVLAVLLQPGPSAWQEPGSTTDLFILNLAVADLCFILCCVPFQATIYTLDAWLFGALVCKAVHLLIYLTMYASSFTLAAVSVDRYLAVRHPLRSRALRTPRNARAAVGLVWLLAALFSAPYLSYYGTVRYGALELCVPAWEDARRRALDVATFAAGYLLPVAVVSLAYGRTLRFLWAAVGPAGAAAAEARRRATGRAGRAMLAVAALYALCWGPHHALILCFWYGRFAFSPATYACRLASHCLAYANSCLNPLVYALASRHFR
Gli-Sufu block = Gli-Sufu pathway antagonists, primary screen, luciferase luminescence, Sufu-KO-LIGHT cells, uHTS. AID 588413, 2011. actives 0.74% (n = 340,000). Sufu-KO-LIGHT fibroblasts, Gli luciferase reporter luminescence. inhibition, % at 5 µM;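 active means inhibition above about 55%, limit read from the data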;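 further: 0% = DMSO-treated cells and 100% = wells with medium but no cells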
697 NFkB inh = inhibitors of PMA/ionomycin-induced NF-kB reporter, 697 cells, primary screen, B-cell NF-kB inhibitor project, cell-based, luminescence, uHTS | 697 B-cell NF-kB luciferase reporter, 16 h | inhibition, % at 4 µM | actives 0.33% (n = 330,000) | AID 435022, 2010; in the data active means inhibition above about 35%
Jurkat NFkB inh = inhibitors of induced NF-kB luciferase reporter, primary screen, TCR NF-kB activation inhibitor project, cell-based, luminescence, uHTS; actives 0.53% (n = 330,000); Jurkat, PMA/ionomycin-induced NF-kB luciferase reporter; inhibition, % at 4 µM; in the data active means inhibition above about 50%
Gli-Sufu confirm = Gli-SUFU pathway antagonists, confirmation, single concentration, luciferase luminescence, Sufu-KO-LIGHT cells. shares compounds with Gli-Sufu block. Gli luciferase reporter. inhibition, % at 5 µM. actives 40% (n = 2,500);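 active means mean inhibition at 5 µM reaching about 45%, limit read from the data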;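 further: plate controls were DMSO-treated cells for no effect and wells lacking cells for full effect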
SufuKO cytotox = cytotoxicity in Sufu-KO-LIGHT cells, confirmation, cytotoxicity control for Gli-SUFU antagonist project, cell-based, ATP luminescence, single concentration; cytotoxicity, % at 5 µM; shares compounds with Gli-Sufu block; actives 32% (n = 2,500);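 active means mean cytotoxicity at 5 µM above about 25%, limit read from the data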;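 further: cells exposed to compound overnight for roughly 16 to 18 hours; plate controls were DMSO wells with cells for no effect and medium without cells for full effect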
Wnt3a cs = Wnt3a reporter signal inhibition, confirmation, counter-screen for Gli-SUFU antagonist project, Wnt-LIGHT cells, luminescence, single concentration; inhibition, % at 6.25 µM; actives 20% (n = 2,500); Wnt3a-driven luciferase reporter; shares compounds with Gli-Sufu block; AID 651995, 2013;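 active means mean inhibition above about 25%, limit read from the data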
* = called active by the depositor; . = no result shown. Only some compounds are listed: those with a hit (about 1.8% of all), similar ones and a draw of the others.

SMILES | NR2E3 ag-1 | NR2E3 ag-2 | GalR3 antag | Gli-Sufu block | 697 NFkB inh | Jurkat NFkB inh | Gli-Sufu confirm | SufuKO cytotox | Wnt3a cs
COc1ccc(C2=NS(=O)(=O)N(C)C(C(=O)NCc3ccc4c(c3)OCO4)=C2)cc1OC | -9.0 | 3.4 | . | -12.6 | 10.2 | 7.3 | . | . | .
CCc1ccc(NS(=O)(=O)c2ccc(OC)c(C)c2)cc1 | 6.6 | 0.9 | -8.2 | -0.1 | 14.8 | 3.5 | . | . | .
C/C(=N\NC(=O)c1nnn(-c2nonc2N)c1C(C)C)c1ccc2ccccc2c1 | 18.2 | -0.4 | -10.7 | 59.7* | -82.0 | -24.2 | 10.6 | 27.5* | 20.3
Nc1ccc(Cn2ccc3c4c(N)nc(N)nc4ccc32)cc1 | 15.5 | . | -2.5 | 60.9* | . | . | 57.9* | 17.1 | 40.6*
Cn1c(=O)c2c(nc(SCC(=O)NCc3ccc4c(c3)OCO4)n2Cc2ccc(Cl)cc2)n(C)c1=O | 8.2 | -2.6 | 2.8 | 61.6* | -2.9 | -18.5 | 26.9 | -7.1 | -25.2
O=C(Nc1ccc(/C=C/c2nc3ccccc3o2)cc1)c1c(F)cccc1F | -163.6 | -2.6 | -3.2 | -87.4 | -115.0 | -126.5 | . | . | .
CCCCCCCCN1C(=O)[C@@H](CC(=O)N2CCN(C(=O)C3CC3)CC2)C[C@@]2(C(=O)OC)C1=C[C@H](C1CCCC1)O[C@@H]2C | . | . | -6.1 | . | . | . | . | . | .
COc1ccc(C(=O)NN(C)c2nc(C(F)(F)F)nc3ccccc23)cc1 | 22.7 | 0.6 | 0.9 | 56.1* | . | . | 54.6* | 63.4* | 0.5
CCCCCCCNC1=CC(=O)CC(c2ccccc2)C1 (stereo not drawn) | -101.8 | 1.0 | -5.5 | 58.5* | -17.0 | 30.5 | 51.5* | 23.5 | -37.9
CCCCc1c(-c2ccccc2OC)ncn1C(C)c1ccc(Cl)cc1 (stereo not drawn) | . | . | -8.1 | . | . | . | . | . | .
COC(=O)CCC(=O)N(C)CC1CCCN(CCc2cccc(C(F)(F)F)c2)C1 (stereo not drawn) | -4.2 | -0.1 | -12.7 | 56.2* | -3.1 | 5.5 | 17.0 | 6.6 | -23.0
O=C(COC(=O)CCCSc1nc2ccccc2[nH]1)NC(=O)NC1CCCC1 | 22.8 | 2.9 | -2.6 | 54.9 | 19.7 | 20.3 | 7.9 | -2.8 | -11.2
O=C(Nc1ccc(S(=O)(=O)N2CCCc3ccccc32)cc1)C1CCCO1 (stereo not drawn) | 18.4 | 5.1 | . | -0.1 | 0.3 | 2.9 | . | . | .
Cc1ccnc(N/N=C/c2ccccc2)n1 | -79.0 | -3.1 | 7.2 | -68.8 | -68.5 | -75.1 | . | . | .
CCc1cccc(NC(=O)c2cnn(-c3ccccc3)c2C)c1 | -169.9 | -4.1 | -9.9 | -68.4 | -170.0 | -146.6 | . | . | .
O=C(N[C@@H]1C/C=C\C[C@@H](CC(=O)N(CCO)Cc2ccccc2)C(=O)NCCOC1=O)OCC1c2ccccc2-c2ccccc21 | -30.3 | . | . | 51.9 | -1.9 | -13.9 | 47.7* | 21.9 | -29.6
COc1ccc(NC2=C3CC(C)CC=C3N(c3ccc(OC)cc3)C2=O)cc1 (stereo not drawn) | -17.6 | -0.1 | -3.6 | 2.3 | 7.0 | -3.1 | . | . | .
COc1cccc(C(=O)Nc2cc([N+](=O)[O-])ccc2N2CCN(C)CC2)c1 | 0.2 | 1.7 | -7.0 | 53.9 | -20.9 | -24.6 | 15.6 | 0.8 | -27.2
O=S(=O)(c1ccccc1)c1ncc(C(F)(F)F)cc1O | -0.4 | -5.0 | 4.2 | 22.7 | 21.2 | -2.8 | . | . | .
COC(=O)N1C[C@H](OCc2cn(-c3cc(Cl)cc(Cl)c3)nn2)[C@H](OCc2cn(-c3cc(Cl)cc(Cl)c3)nn2)C[C@@H]1c1ccccc1Br | . | . | -6.4 | . | . | . | . | . | .
Cc1occc1C(=O)N/N=C/c1ccc(OCc2ccccc2)cc1 | -107.2 | 1.1 | 4.0 | -36.5 | -43.6 | -60.6 | . | . | .
Cc1cc(C)c(Cn2cnc(-c3ccc([N+](=O)[O-])cc3)c2)c(C)c1 | -13.7 | 2.1 | -1.3 | 55.4* | -6.0 | -5.7 | 29.8 | 27.8* | -44.0
CCCCN1CCc2c(c3ccccc3n2Cc2ccccc2)C1 | 3.6 | -3.2 | -15.5 | 60.1* | 0.9 | 11.7 | 35.2 | 0.6 | -31.1
Cc1[nH]c(C)c(S(=O)(=O)NCc2ccccc2Cl)c1C(=O)N1CCCC1 | 22.9 | 2.1 | -4.4 | 58.3* | -7.9 | -6.5 | 14.7 | 6.5 | -1.7
CC1=C(C(=O)OCC(C)C)C(c2cccc(F)c2)N2C(=O)C(C)SC2=N1 (stereo not drawn) | 5.3 | 2.8 | 0.5 | 65.3* | -6.5 | -10.8 | 10.9 | -3.4 | -12.1
SMILES | NR2E3 ag-1 | NR2E3 ag-2 | GalR3 antag | Gli-Sufu block | 697 NFkB inh | Jurkat NFkB inh | Gli-Sufu confirm | SufuKO cytotox | Wnt3a cs
Cc1cc(C)cc(NC(=S)NC(=O)Cc2ccccc2)c1 | 1.1 | 0.0 | -3.0 | 60.5* | -2.8 | -1.8 | 11.7 | 22.7 | 0.4
COCC(=O)N1CCC(Oc2ccc(C(=O)NCCCn3cccn3)cc2)CC1 | -22.5 | 0.6 | -6.2 | 53.3 | 1.7 | -13.0 | 21.2 | 6.6 | 4.7
Cn1c(CSCc2ccc(F)cc2)nnc1SCC(=O)Nc1nccs1 | 39.3 | -0.6 | -6.8 | 60.5* | -7.8 | 4.7 | 22.8 | 10.5 | -18.0
Cc1ccc(-c2c[n+]3c(n2-c2ccccc2)CCC3)cc1 | 0.3 | 2.7 | -1.6 | 80.1* | -28.1 | 40.6 | 82.8* | 34.4* | 36.3*
COC(=O)[C@]12C[C@H](CC(=O)N3CCCCC3)C(=O)N(Cc3ccc4c(c3)OCO4)C1=C[C@H](C(C)(C)C)O[C@@H]2C | . | . | -7.1 | . | . | . | . | . | .
Cc1ccc(N=CC2=C(O)CC(c3ccc(Cl)cc3)CC2=O)cc1 (stereo not drawn) | -14.2 | 2.7 | 1.6 | 52.7 | -1.7 | 12.8 | 26.2 | 9.9 | 20.0
COc1ccc(/C=N/NC(=O)c2c(C)nc3ccccn23)cc1[N+](=O)[O-] | 25.6 | 1.0 | 1.1 | 2.8 | 22.4 | 2.7 | . | . | .
O=C(NCc1ccccc1)[C@H]1CCCN1C(=O)[C@H]1CCCN1C(=O)N1CCCCC1 | . | . | -5.6 | . | . | . | . | . | .
Cc1ccc(NC(=O)CSc2n[nH]c(-c3ccco3)n2)c(C)c1 | -1.8 | 2.0 | 2.2 | 56.6* | -3.4 | -63.2 | 21.2 | -2.9 | -17.7
CN(C)S(=O)(=O)c1ccc(NC(=S)NC(=O)C2CCC2)cc1 | -6.1 | -0.1 | -2.2 | -3.6 | -16.0 | -0.7 | . | . | .
COC(=O)[C@]12C[C@H](CC(=O)N3CCC(c4ccccc4)CC3)C(=O)N(CCC3=CCCCC3)C1=C[C@H](COCc1ccccc1)O[C@@H]2C | . | . | 0.0 | . | . | . | . | . | .
